Assay results taken from ChEMBL document CHEMBL1141595, “1-(2-Phenoxyphenyl)methanamines: SAR for dual serotonin/noradrenaline reuptake inhibition, metabolic stability and hERG affinity” (Bioorg Med Chem Lett, 2008).

Tests used:
[1] = Metabolic stability assessed as intrinsic clearance in human liver microsomes; format: ADME, Microsome
[2] = biological target: Sodium-dependent serotonin transporter (Homo sapiens, UniProt P31645); assay: Inhibition of [3H]5HT uptake at human 5HT transporter expressed in HEK293 cells; format: cell-based
Sodium-dependent serotonin transporter, sequence (P31645 whole entry): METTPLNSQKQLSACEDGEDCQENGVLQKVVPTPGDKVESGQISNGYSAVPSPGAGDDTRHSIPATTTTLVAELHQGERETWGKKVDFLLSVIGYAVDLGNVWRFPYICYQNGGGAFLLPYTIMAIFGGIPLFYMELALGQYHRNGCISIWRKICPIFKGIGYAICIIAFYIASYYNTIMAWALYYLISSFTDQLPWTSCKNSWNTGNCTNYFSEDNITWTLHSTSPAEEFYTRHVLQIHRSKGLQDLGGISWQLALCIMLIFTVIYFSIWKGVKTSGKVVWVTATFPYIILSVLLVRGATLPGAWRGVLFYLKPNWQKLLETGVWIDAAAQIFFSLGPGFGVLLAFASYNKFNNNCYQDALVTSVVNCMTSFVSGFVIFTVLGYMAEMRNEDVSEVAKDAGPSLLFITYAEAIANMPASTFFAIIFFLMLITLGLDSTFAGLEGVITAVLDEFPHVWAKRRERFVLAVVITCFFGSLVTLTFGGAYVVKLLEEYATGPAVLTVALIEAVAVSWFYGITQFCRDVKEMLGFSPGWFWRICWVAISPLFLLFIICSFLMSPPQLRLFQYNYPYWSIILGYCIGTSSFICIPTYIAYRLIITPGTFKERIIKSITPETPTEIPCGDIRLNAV
Outline: (§1)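 HEK293 cells each expressing one human amine transporter, 7500 cells/well, preincubated 5 min at 25 °C with compound or DMSO vehicle. Uptake was started with tritiated substrate: 5-HT 50 nM (5 min), NA 200 nM (15 min), DA 200 nM (5 min), shaken at 25 °C. Stopped by ice-cold wash and filtration, then scintillation counting.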

[3] = biological target: Sodium-dependent noradrenaline transporter (Homo sapiens, UniProt P23975); assay: Inhibition of [3H]NA uptake at human NA transporter expressed in HEK293 cells; format: cell-based; outline: as §1
Sodium-dependent noradrenaline transporter, sequence (P23975 whole entry): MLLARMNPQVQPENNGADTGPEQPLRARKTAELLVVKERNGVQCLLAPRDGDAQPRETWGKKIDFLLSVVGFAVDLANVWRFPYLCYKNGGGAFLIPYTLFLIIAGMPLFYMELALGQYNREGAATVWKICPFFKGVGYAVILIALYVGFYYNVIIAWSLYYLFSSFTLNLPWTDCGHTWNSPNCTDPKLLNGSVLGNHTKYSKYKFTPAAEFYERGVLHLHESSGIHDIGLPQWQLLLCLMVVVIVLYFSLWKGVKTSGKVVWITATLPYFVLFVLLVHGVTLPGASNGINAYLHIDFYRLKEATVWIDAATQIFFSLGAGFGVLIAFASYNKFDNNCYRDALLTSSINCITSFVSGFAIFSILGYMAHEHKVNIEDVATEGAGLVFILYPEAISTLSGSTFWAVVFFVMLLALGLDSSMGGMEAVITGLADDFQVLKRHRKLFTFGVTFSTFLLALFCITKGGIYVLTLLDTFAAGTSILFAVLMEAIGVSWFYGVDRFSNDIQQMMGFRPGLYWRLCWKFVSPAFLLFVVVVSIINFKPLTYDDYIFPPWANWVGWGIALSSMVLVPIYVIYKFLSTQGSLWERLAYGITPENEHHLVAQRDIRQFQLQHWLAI

[4] = biological target: Sodium-dependent dopamine transporter (Homo sapiens, UniProt Q01959); assay: Inhibition of [3H]dopamine uptake at human dopamine transporter expressed in HEK293 cells; format: cell-based; outline: as §1
Sodium-dependent dopamine transporter, sequence (Q01959 whole entry): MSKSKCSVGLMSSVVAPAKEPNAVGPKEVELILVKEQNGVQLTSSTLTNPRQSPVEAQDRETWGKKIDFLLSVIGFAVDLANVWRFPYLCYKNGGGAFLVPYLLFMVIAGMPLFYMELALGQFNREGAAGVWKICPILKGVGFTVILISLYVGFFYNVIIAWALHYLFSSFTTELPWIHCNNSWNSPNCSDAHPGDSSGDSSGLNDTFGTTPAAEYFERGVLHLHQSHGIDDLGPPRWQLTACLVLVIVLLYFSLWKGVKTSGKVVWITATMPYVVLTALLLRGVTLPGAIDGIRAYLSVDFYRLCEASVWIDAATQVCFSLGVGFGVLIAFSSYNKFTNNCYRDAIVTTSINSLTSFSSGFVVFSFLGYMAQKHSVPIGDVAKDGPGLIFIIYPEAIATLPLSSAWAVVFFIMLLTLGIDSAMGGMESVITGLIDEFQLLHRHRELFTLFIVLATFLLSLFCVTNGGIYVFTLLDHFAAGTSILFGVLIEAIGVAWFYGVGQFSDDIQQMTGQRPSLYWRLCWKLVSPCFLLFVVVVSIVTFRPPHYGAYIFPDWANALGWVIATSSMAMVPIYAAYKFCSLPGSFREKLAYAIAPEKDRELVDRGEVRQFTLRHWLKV

[5] = biological target: Voltage-gated inwardly rectifying potassium channel KCNH2 (Homo sapiens, UniProt Q12809); assay: Binding affinity to human ERG
Voltage-gated inwardly rectifying potassium channel KCNH2, sequence (Q12809 whole entry): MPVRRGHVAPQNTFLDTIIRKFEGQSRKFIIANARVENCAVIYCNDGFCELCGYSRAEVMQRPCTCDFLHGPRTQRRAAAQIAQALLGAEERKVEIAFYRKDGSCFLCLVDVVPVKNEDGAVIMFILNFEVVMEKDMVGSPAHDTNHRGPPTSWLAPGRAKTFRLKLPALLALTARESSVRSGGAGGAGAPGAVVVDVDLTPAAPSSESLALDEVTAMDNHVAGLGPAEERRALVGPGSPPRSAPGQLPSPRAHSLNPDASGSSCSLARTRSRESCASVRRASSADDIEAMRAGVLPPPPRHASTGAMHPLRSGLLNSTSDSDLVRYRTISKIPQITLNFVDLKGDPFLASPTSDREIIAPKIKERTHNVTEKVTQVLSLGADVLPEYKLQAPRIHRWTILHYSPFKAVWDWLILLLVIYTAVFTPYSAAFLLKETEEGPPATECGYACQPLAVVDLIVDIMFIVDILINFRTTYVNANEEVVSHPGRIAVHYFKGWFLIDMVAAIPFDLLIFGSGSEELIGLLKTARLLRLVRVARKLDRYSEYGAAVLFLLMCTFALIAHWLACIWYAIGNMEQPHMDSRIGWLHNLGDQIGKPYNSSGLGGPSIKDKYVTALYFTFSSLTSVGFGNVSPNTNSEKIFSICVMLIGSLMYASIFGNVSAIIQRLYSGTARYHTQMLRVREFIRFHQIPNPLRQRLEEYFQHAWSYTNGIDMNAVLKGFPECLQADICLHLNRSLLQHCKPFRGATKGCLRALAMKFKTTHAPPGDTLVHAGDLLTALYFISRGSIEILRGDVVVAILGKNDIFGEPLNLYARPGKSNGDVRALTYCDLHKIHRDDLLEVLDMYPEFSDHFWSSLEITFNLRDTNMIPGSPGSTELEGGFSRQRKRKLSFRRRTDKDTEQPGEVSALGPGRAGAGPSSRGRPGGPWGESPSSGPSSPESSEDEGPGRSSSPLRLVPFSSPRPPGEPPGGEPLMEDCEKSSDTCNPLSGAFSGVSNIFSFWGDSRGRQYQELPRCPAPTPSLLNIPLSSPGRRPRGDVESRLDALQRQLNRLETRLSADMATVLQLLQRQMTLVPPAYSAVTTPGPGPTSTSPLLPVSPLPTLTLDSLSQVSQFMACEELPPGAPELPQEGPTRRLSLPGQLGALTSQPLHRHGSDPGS

[6] = Membrane permeability by PAMPA assay; format: ADME

**Q.** With `Cc1cccc(CN(C2CCOCC2)[C@H]2CCNC2)c1C` as the molecule, how does the microsomal CLint [1] read?
**A.** Its microsomal CLint is less than 7 µL/min/mg.

**Q.** For `CNCc1ccccc1Oc1ccc(OC)cc1Cl`, which IC50 [2] is on record?
**A.** Its IC50 is 22 nM.

**Q.** And the IC50 [3]?
**A.** Its IC50 is 157 nM.

**Q.** What about the IC50 [4] of the same molecule?
**A.** Its IC50 is 5950 nM.

**Q.** Which IC50 [2] does the source give for `CN(C)Cc1ccccc1Oc1ccccc1` here?
**A.** Its IC50 is 660 nM.

**Q.** What about the IC50 [3] of the same molecule?
**A.** Its IC50 is 70 nM.

**Q.** Which IC50 [3] does the source give for `CNCc1ccccc1Oc1ccc(F)cc1Cl` here?
**A.** Its IC50 is 300 nM.

**Q.** What about the IC50 [4] of the same molecule?
**A.** Its IC50 is 6510 nM.

**Q.** With `CNCc1ccccc1Oc1ccc(Cl)cc1Cl` as the molecule, how does the IC50 [2] read?
**A.** The IC50 was 56 nM.

**Q.** And the IC50 [3]?
**A.** The IC50 was 42 nM.

**Q.** What about the IC50 [4] of the same molecule?
**A.** Its IC50 is 506 nM.

**Q.** What does the source list for `CN(C)Cc1ccccc1Oc1ccc(F)cc1Cl`?
**A.** IC50 [2]: 32 nM; IC50 [3]: 46 nM; IC50 [4]: 2130 nM; microsomal CLint [1]: 219 µL/min/mg

**Q.** Which IC50 [2] does the source give for `CNCc1ccccc1Oc1ccc(Cl)cc1OC` here?
**A.** Its IC50 is 13 nM.

**Q.** What about the IC50 [3] of the same molecule?
**A.** Its IC50 is 78 nM.

**Q.** What about the IC50 [4] of the same molecule?
**A.** The IC50 was 19600 nM.

**Q.** And the microsomal CLint [1]?
**A.** The microsomal CLint was 9 µL/min/mg.

**Q.** And the Ki [5]?
**A.** The Ki was 4380 nM.

**Q.** What does the source list for `CN(C)Cc1ccccc1Oc1ccc(Cl)cc1F`?
**A.** IC50 [2]: 6 nM; IC50 [3]: 21 nM; IC50 [4]: 421 nM

**Q.** For `CN(C)Cc1ccccc1Oc1ccc(Cl)cc1`, which IC50 [2] is on record?
**A.** The IC50 was 18 nM.

**Q.** And the IC50 [3]?
**A.** The IC50 was 256 nM.

**Q.** And the IC50 [4]?
**A.** The IC50 was 124 nM.

**Q.** For `CN(C)Cc1ccccc1Oc1cccc(Cl)c1`, which IC50 [2] is on record?
**A.** The IC50 was 238 nM.

**Q.** And the IC50 [3]?
**A.** Its IC50 is 82 nM.

**Q.** What about the IC50 [4] of the same molecule?
**A.** The IC50 was 194 nM.

**Q.** Which IC50 [2] does the source give for `CNCc1cc(C(=O)NC)ccc1Oc1ccc(Cl)cc1OC` here?
**A.** The IC50 was 13 nM.

**Q.** And the IC50 [3]?
**A.** The IC50 was 78 nM.

**Q.** What about the IC50 [4] of the same molecule?
**A.** The IC50 was 15700 nM.

**Q.** And the microsomal CLint [1]?
**A.** Its microsomal CLint is 8 µL/min/mg.

**Q.** And the Ki [5]?
**A.** Its Ki is greater than 7500 nM.

**Q.** And the Papp [6]?
**A.** The Papp was 14 ×10⁻⁶ cm/s.

**Q.** For `CNCc1cc(NS(C)(=O)=O)ccc1Oc1ccc(Cl)cc1C`, which IC50 [2] is on record?
**A.** The IC50 was 16 nM.

**Q.** And the IC50 [3]?
**A.** Its IC50 is 25 nM.

**Q.** What about the IC50 [4] of the same molecule?
**A.** Its IC50 is 320 nM.

**Q.** What about the microsomal CLint [1] of the same molecule?
**A.** Its microsomal CLint is 8 µL/min/mg.

**Q.** And the Ki [5]?
**A.** The Ki was 7250 nM.

**Q.** And the Papp [6]?
**A.** The Papp was 2.2 ×10⁻⁶ cm/s.

**Q.** With `CNCc1cc(C(=O)N(C)C)ccc1Oc1ccc(Cl)cc1Cl` as the molecule, how does the IC50 [2] read?
**A.** The IC50 was 11 nM.

**Q.** What about the IC50 [3] of the same molecule?
**A.** Its IC50 is 33 nM.

**Q.** What about the IC50 [4] of the same molecule?
**A.** The IC50 was 275 nM.

**Q.** And the microsomal CLint [1]?
**A.** Its microsomal CLint is 13 µL/min/mg.

**Q.** And the Papp [6]?
**A.** The Papp was 14 ×10⁻⁶ cm/s.

**Q.** What does the source list for `CNCc1cc(C#N)ccc1Oc1ccc(Cl)cc1Cl`?
**A.** IC50 [2]: 28 nM; IC50 [3]: > 400 nM; IC50 [4]: 3010 nM; Ki [5]: 2210 nM

**Q.** With `CNCc1cc(C(N)=O)ccc1Oc1ccc(Cl)cc1Cl` as the molecule, how does the IC50 [2] read?
**A.** Its IC50 is 37 nM.

**Q.** What about the IC50 [3] of the same molecule?
**A.** Its IC50 is 84 nM.

**Q.** And the IC50 [4]?
**A.** Its IC50 is 1210 nM.

**Q.** What about the microsomal CLint [1] of the same molecule?
**A.** Its microsomal CLint is 8 µL/min/mg.

**Q.** And the Papp [6]?
**A.** The Papp was 10 ×10⁻⁶ cm/s.

**Q.** With `CNCc1cc(C(=O)N(C)C)ccc1Oc1ccc(Cl)cc1C` as the molecule, how does the IC50 [2] read?
**A.** Its IC50 is 17 nM.

**Q.** And the IC50 [3]?
**A.** The IC50 was 17 nM.

**Q.** What about the IC50 [4] of the same molecule?
**A.** The IC50 was 172 nM.

**Q.** And the microsomal CLint [1]?
**A.** The microsomal CLint was 9 µL/min/mg.

**Q.** What about the Ki [5] of the same molecule?
**A.** The Ki was 3750 nM.

**Q.** What about the Papp [6] of the same molecule?
**A.** The Papp was 19 ×10⁻⁶ cm/s.

**Q.** For `CNCc1cc(C(N)=O)ccc1Oc1ccc(Cl)cc1C`, which IC50 [2] is on record?
**A.** Its IC50 is 7 nM.

**Q.** What about the IC50 [3] of the same molecule?
**A.** The IC50 was 46 nM.

**Q.** What about the IC50 [4] of the same molecule?
**A.** The IC50 was 2820 nM.

**Q.** And the microsomal CLint [1]?
**A.** The microsomal CLint was 8 µL/min/mg.

**Q.** Which IC50 [2] does the source give for `CNCc1cc(C(N)=O)ccc1Oc1ccc(Cl)cc1OC` here?
**A.** Its IC50 is 12 nM.

**Q.** And the IC50 [3]?
**A.** Its IC50 is 62 nM.

**Q.** And the IC50 [4]?
**A.** Its IC50 is 21000 nM.

**Q.** And the microsomal CLint [1]?
**A.** The microsomal CLint was 8 µL/min/mg.

**Q.** And the Ki [5]?
**A.** The Ki was greater than 7500 nM.

**Q.** What about the Papp [6] of the same molecule?
**A.** Its Papp is 11 ×10⁻⁶ cm/s.

**Q.** What does the source list for `CNCc1cc(C#N)ccc1Oc1ccc(Cl)cc1OC`?
**A.** IC50 [2]: 5 nM; IC50 [3]: > 400 nM; IC50 [4]: > 40000 nM

**Q.** Which results are given for `CN(C)Cc1ccccc1Oc1ccc(Cl)cc1Cl`?
**A.** IC50 [2]: 4 nM; IC50 [3]: 11 nM; IC50 [4]: 195 nM; microsomal CLint [1]: 223 µL/min/mg

**Q.** For `CNCc1cc(C(=O)N(C)C)ccc1Oc1ccc(Cl)cc1OC`, which IC50 [2] is on record?
**A.** Its IC50 is 8 nM.

**Q.** What about the IC50 [3] of the same molecule?
**A.** Its IC50 is 32 nM.

**Q.** And the IC50 [4]?
**A.** The IC50 was greater than 40000 nM.

**Q.** And the microsomal CLint [1]?
**A.** The microsomal CLint was 15 µL/min/mg.

**Q.** What about the Papp [6] of the same molecule?
**A.** The Papp was 15 ×10⁻⁶ cm/s.

**Q.** For `CN(C)Cc1ccccc1Oc1ccccc1Cl`, which IC50 [2] is on record?
**A.** Its IC50 is 282 nM.

**Q.** And the IC50 [3]?
**A.** Its IC50 is 15 nM.

**Q.** What about the IC50 [4] of the same molecule?
**A.** Its IC50 is 2730 nM.

**Q.** What about the microsomal CLint [1] of the same molecule?
**A.** Its microsomal CLint is 186 µL/min/mg.

**Q.** For `CNCc1ccccc1Oc1ccc(Cl)cc1C`, which IC50 [2] is on record?
**A.** The IC50 was 18 nM.

**Q.** What about the IC50 [3] of the same molecule?
**A.** The IC50 was 22 nM.

**Q.** What about the IC50 [4] of the same molecule?
**A.** Its IC50 is 421 nM.

**Q.** And the microsomal CLint [1]?
**A.** The microsomal CLint was 20 µL/min/mg.

**Q.** Which results are given for `CNCc1cc(N2CCCS2(=O)=O)ccc1Oc1ccc(Cl)cc1C`?
**A.** IC50 [2]: 10 nM; IC50 [3]: 11 nM; IC50 [4]: 47 nM; microsomal CLint [1]: 11 µL/min/mg; Ki [5]: 1590 nM; Papp [6]: 2.7 ×10⁻⁶ cm/s

**Q.** Which IC50 [2] does the source give for `COc1cc(Cl)ccc1Oc1ccccc1CN(C)C` here?
**A.** The IC50 was 6 nM.

**Q.** What about the IC50 [3] of the same molecule?
**A.** Its IC50 is 14 nM.

**Q.** What about the IC50 [4] of the same molecule?
**A.** The IC50 was 3780 nM.

**Q.** And the microsomal CLint [1]?
**A.** The microsomal CLint was 45 µL/min/mg.

**Q.** What about the Ki [5] of the same molecule?
**A.** The Ki was greater than 7500 nM.

**Q.** For `CNCc1cc(C(=O)NC)ccc1Oc1ccc(Cl)cc1C`, which IC50 [2] is on record?
**A.** Its IC50 is 14 nM.

**Q.** What about the IC50 [3] of the same molecule?
**A.** Its IC50 is 26 nM.

**Q.** And the IC50 [4]?
**A.** The IC50 was 387 nM.

**Q.** And the microsomal CLint [1]?
**A.** Its microsomal CLint is 9 µL/min/mg.

**Q.** Which results are given for `CNCc1cc(C(=O)NC)ccc1Oc1ccc(Cl)cc1Cl`?
**A.** IC50 [2]: 13 nM; IC50 [3]: 38 nM; IC50 [4]: 800 nM; microsomal CLint [1]: 9 µL/min/mg; Ki [5]: 1760 nM

**Q.** Which results are given for `CNCc1ccccc1Oc1ccc(Cl)cc1F`?
**A.** IC50 [2]: 73 nM; IC50 [3]: 429 nM; microsomal CLint [1]: 22 µL/min/mg; Ki [5]: 5930 nM

**Q.** For `CNCc1cc(N2CCCS2(=O)=O)ccc1Oc1ccc(Cl)cc1Cl`, which IC50 [2] is on record?
**A.** Its IC50 is 12 nM.

**Q.** And the IC50 [3]?
**A.** The IC50 was 17 nM.

**Q.** And the IC50 [4]?
**A.** The IC50 was 138 nM.

**Q.** And the microsomal CLint [1]?
**A.** Its microsomal CLint is 12 µL/min/mg.
